{"source": "ChEMBL document CHEMBL2146434", "about": "“Synthesis and biological evaluation of new amino acid and dipeptide derivatives of neocryptolepine as anticancer agents” (J Med Chem, 2012)", "key": {"LoVo": {"tested_on": "LoVo", "assay": "Cytotoxicity against human LoVo cells after 72 hrs by SRB assay", "format": "functional, cell-based", "in_short": "(§1)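 IC50 is the compound concentration giving 50% inhibition of cell proliferation. It was determined on normal mouse BALB/3T3 fibroblasts and on human A549, MCF-7 and LoVo cancer lines, with doxorubicin hydrochloride and DiMIQ as reference compounds.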"}, "[1]": {"assay": "Octanol-water partition coefficient, log P of the compound at pH 2.2", "format": "physicochemical"}, "[2]": {"assay": "Octanol-water partition coefficient, log P of the compound at pH 5", "format": "physicochemical"}, "Mus musculus [3]": {"tested_on": "Mus musculus", "assay": "Toxicity in C57BL/6 mouse xenografted with mouse LLC cells assessed as body weight loss at 30 mg/kg/day, sc administered on day 9 to day 12 of tumor implantation", "format": "organism-based", "design": "route subcutaneous", "details": "in vivo", "in_short": "(§2)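 Mouse Lewis lung carcinoma (LLC) cells inoculated sc into mice. Daily dosing from day 9: 15 mg kg⁻¹ day⁻¹ through day 13 or 30 mg kg⁻¹ day⁻¹ through day 12; 25 or 50 mg kg⁻¹ day⁻¹ through day 13. Route is given as ip in tables and text but sc in figure legends. Body weight monitored for loss alongside tumor growth. Single 100 mg/kg cyclophosphamide dose as cytostatic control.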"}, "Mus musculus [4]": {"tested_on": "Mus musculus", "assay": "Toxicity in C57BL/6 mouse xenografted with mouse LLC cells assessed as body weight loss at 15 mg/kg/day, sc administered on day 9 to day 13 of tumor implantation", "format": "organism-based", "design": "route subcutaneous", "details": "in vivo", "in_short": "(§3)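 Body weight was tracked in C57BL/6 mice bearing subcutaneously inoculated LLC during therapy given daily from day 9 to day 13. A single 100 mg/kg dose of cyclophosphamide served as the cytostatic control group.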"}, "Mus musculus [5]": {"tested_on": "Mus musculus", "assay": "Toxicity in C57BL/6 mouse xenografted with mouse LLC cells assessed as body weight loss at 30 mg/kg/day, ip administered on day 9 to day 12 of tumor implantation", "format": "organism-based", "design": "route intraperitoneal", "details": "in vivo", "in_short": "as §2"}, "KB": {"tested_on": "KB", "assay": "Cytotoxicity against human KB cells after 72 hrs by SRB assay", "format": "functional, cell-based"}, "A549": {"tested_on": "A549", "assay": "Cytotoxicity against human A549 cells after 72 hrs by SRB assay", "format": "functional, cell-based", "details": "A549, 72 h", "in_short": "as §1"}, "MCF7": {"tested_on": "MCF7", "assay": "Cytotoxicity against human MCF7 cells after 72 hrs by SRB assay", "format": "functional, cell-based", "details": "MCF7, 72 h", "in_short": "as §1"}, "[6]": {"tested_on": "Lewis lung carcinoma cell line", "assay": "Antineoplastic activity against mouse LLC cells xenografted in C57BL/6 mouse assessed as tumor growth inhibition at 25 mg/kg/day, ip administered on day 9 to day 13 of tumor implantation measured on day 11", "format": "functional", "details": "route intraperitoneal, read-out: TGI", "in_short": "(§4)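 Mice bore Lewis lung carcinoma (LLC) inoculated subcutaneously and received test agents intraperitoneally at 15–50 mg kg⁻¹ day⁻¹ from day 9 or day 10. A single 100 mg/kg cyclophosphamide dose was the cytostatic control. Tumor growth was followed as the group median, and TGI% was calculated from medians versus untreated controls. Significance was tested by nonparametric Kruskal–Wallis multiple comparison, p < 0.05.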"}, "[7]": {"tested_on": "Lewis lung carcinoma cell line", "assay": "Antineoplastic activity against mouse LLC cells xenografted in C57BL/6 mouse assessed as tumor growth inhibition at 25 mg/kg/day, ip administered on day 9 to day 13 of tumor implantation measured on day 14", "format": "functional", "details": "route intraperitoneal, read-out: TGI", "in_short": "as §4"}, "[8]": {"tested_on": "Lewis lung carcinoma cell line", "assay": "Antineoplastic activity against mouse LLC cells xenografted in C57BL/6 mouse assessed as tumor growth inhibition at 25 mg/kg/day, ip administered on day 9 to day 13 of tumor implantation measured on day 16", "format": "functional", "details": "route intraperitoneal, read-out: TGI", "in_short": "as §4"}, "[9]": {"tested_on": "Lewis lung carcinoma cell line", "assay": "Antineoplastic activity against mouse LLC cells xenografted in C57BL/6 mouse assessed as tumor growth inhibition at 25 mg/kg/day, ip administered on day 9 to day 13 of tumor implantation measured on day 18", "format": "functional", "details": "route intraperitoneal, read-out: TGI", "in_short": "as §4"}, "[10]": {"tested_on": "Lewis lung carcinoma cell line", "assay": "Antineoplastic activity against mouse LLC cells xenografted in C57BL/6 mouse assessed as tumor growth inhibition at 25 mg/kg/day, ip administered on day 9 to day 13 of tumor implantation measured on day 21", "format": "functional", "details": "route intraperitoneal, read-out: TGI", "in_short": "as §4"}, "[11]": {"tested_on": "Lewis lung carcinoma cell line", "assay": "Antineoplastic activity against mouse LLC cells xenografted in C57BL/6 mouse assessed as tumor growth inhibition at 25 mg/kg/day, ip administered on day 9 to day 13 of tumor implantation measured on day 23", "format": "functional", "details": "route intraperitoneal, read-out: TGI", "in_short": "as §4"}, "[12]": {"tested_on": "Lewis lung carcinoma cell line", "assay": "Antineoplastic activity against mouse LLC cells xenografted in C57BL/6 mouse assessed as tumor growth inhibition at 50 mg/kg/day, ip administered on day 9 to day 13 of tumor implantation measured on day 11", "format": "functional", "details": "route intraperitoneal, read-out: TGI", "in_short": "as §4"}, "[13]": {"tested_on": "Lewis lung carcinoma cell line", "assay": "Antineoplastic activity against mouse LLC cells xenografted in C57BL/6 mouse assessed as tumor growth inhibition at 50 mg/kg/day, ip administered on day 9 to day 13 of tumor implantation measured on day 14", "format": "functional", "details": "route intraperitoneal, read-out: TGI", "in_short": "as §4"}, "[14]": {"tested_on": "Lewis lung carcinoma cell line", "assay": "Antineoplastic activity against mouse LLC cells xenografted in C57BL/6 mouse assessed as tumor growth inhibition at 50 mg/kg/day, ip administered on day 9 to day 13 of tumor implantation measured on day 16", "format": "functional", "details": "route intraperitoneal, read-out: TGI", "in_short": "as §4"}, "[15]": {"tested_on": "Lewis lung carcinoma cell line", "assay": "Antineoplastic activity against mouse LLC cells xenografted in C57BL/6 mouse assessed as tumor growth inhibition at 50 mg/kg/day, ip administered on day 9 to day 13 of tumor implantation measured on day 18", "format": "functional", "details": "route intraperitoneal, read-out: TGI", "in_short": "as §4"}, "[16]": {"tested_on": "Lewis lung carcinoma cell line", "assay": "Antineoplastic activity against mouse LLC cells xenografted in C57BL/6 mouse assessed as tumor growth inhibition at 50 mg/kg/day, ip administered on day 9 to day 13 of tumor implantation measured on day 21", "format": "functional", "details": "route intraperitoneal, read-out: TGI", "in_short": "as §4"}, "[17]": {"tested_on": "Lewis lung carcinoma cell line", "assay": "Antineoplastic activity against mouse LLC cells xenografted in C57BL/6 mouse assessed as tumor growth inhibition at 50 mg/kg/day, ip administered on day 9 to day 13 of tumor implantation measured on day 23", "format": "functional", "details": "route intraperitoneal, read-out: TGI", "in_short": "as §4"}, "Mus musculus [18]": {"tested_on": "Mus musculus", "assay": "Toxicity in C57BL/6 mouse xenografted with mouse LLC cells assessed as body weight loss at 15 mg/kg/day, ip administered on day 9 to day 13 of tumor implantation", "format": "organism-based", "design": "route intraperitoneal", "details": "in vivo", "in_short": "as §3"}, "Mus musculus [19]": {"tested_on": "Mus musculus", "assay": "Toxicity in C57BL/6 mouse xenografted with mouse LLC cells assessed as body weight loss at 25 mg/kg/day, sc administered on day 9 to day 13 of tumor implantation", "format": "organism-based", "design": "route subcutaneous", "details": "in vivo", "in_short": "as §3"}, "Mus musculus [20]": {"tested_on": "Mus musculus", "assay": "Toxicity in C57BL/6 mouse xenografted with mouse LLC cells assessed as body weight loss at 50 mg/kg/day, sc administered on day 9 to day 13 of tumor implantation", "format": "organism-based", "design": "route subcutaneous", "details": "in vivo", "in_short": "as §2"}, "[21]": {"assay": "Dissociation constant, pKa of the compound in PBS buffer at 5 uM at pH 2 to 10 by UV-spectrophotometric analysis", "format": "physicochemical", "in_short": "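UV spectrophotometric titration at a final compound concentration of 5 μM. At this concentration the absorbance–concentration relationship stayed linear. pKa was read from spectral changes across pH.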"}, "[22]": {"assay": "Octanol-water partition coefficient, log P of the compound in citric buffer at pH 2.5 by spectrophotometric analysis", "format": "physicochemical", "in_short": "(§5)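 Octanol–water partitioning, with log P defined as log(C_octanol/C_water). Compound in the aqueous phase was measured spectrophotometrically, and octanol content was obtained by subtracting the supernatant concentration from the total. Values are the mean of two independent experiments, each run in triplicate.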"}, "[23]": {"assay": "Octanol-water partition coefficient, log P of the compound in PBS buffer at pH 7.4 by spectrophotometric analysis", "format": "physicochemical", "in_short": "as §5"}, "[24]": {"assay": "Toxicity in human erythrocytes assessed as hemolysis at 0.3 mM after 30 mins by spectrophotometric analysis", "format": "cell-based, Erythrocyte", "details": "read-out: Activity", "in_short": "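Human erythrocyte suspension under isotonic conditions (pH 7.4, hematocrit 50%). Compound added across a concentration series and incubated 30 min at 37 °C before hemolysis was scored. Mean ± SD of three individual determinations. Statistics by Mann–Whitney U test, p < 0.05.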"}, "[25]": {"assay": "Solubility of the compound in water", "format": "physicochemical", "details": "buffer"}, "Mus musculus [26]": {"tested_on": "Mus musculus", "assay": "Toxicity in C57BL/6 mouse xenografted with mouse LLC cells at 25 to 50 mg/kg/day, ip administered on day 9 to day 13 of tumor implantation", "format": "organism-based", "design": "route intraperitoneal", "details": "in vivo", "in_short": "as §2"}}}
{"smiles": "Cc1c2c3ccccc3nc-2n(C)c2ccccc12", "values": [{"measurement": "IC50", "setting": "LoVo", "result": 200, "unit": "nM"}, {"measurement": "logP", "setting": "[1]", "result": -1}, {"measurement": "logP", "setting": "[2]", "result": 2}]}
{"smiles": "Cc1c2c3cc(NC(=O)CNC(=O)CN)ccc3nc-2n(C)c2ccccc12.Cl.Cl", "values": [{"measurement": "Activity", "setting": "Mus musculus [3]", "result": "<= 15%"}, {"measurement": "Activity", "setting": "Mus musculus [4]", "result": "<= 15%"}, {"measurement": "Activity", "setting": "Mus musculus [5]", "result": "<= 15%"}, {"measurement": "IC50", "setting": "KB", "result": 4650, "unit": "nM"}, {"measurement": "IC50", "setting": "A549", "result": 900, "unit": "nM"}, {"measurement": "IC50", "setting": "MCF7", "result": 2700, "unit": "nM"}, {"measurement": "IC50", "setting": "LoVo", "result": 730, "unit": "nM"}, {"measurement": "inhibition in vivo at 25 mg/kg/day", "setting": "[6]", "result": 37.4, "unit": "%"}, {"measurement": "inhibition in vivo at 25 mg/kg/day", "setting": "[7]", "result": 31.8, "unit": "%"}, {"measurement": "inhibition in vivo at 25 mg/kg/day", "setting": "[8]", "result": 27.2, "unit": "%"}, {"measurement": "inhibition in vivo at 25 mg/kg/day", "setting": "[9]", "result": 22.4, "unit": "%"}, {"measurement": "inhibition in vivo at 25 mg/kg/day", "setting": "[10]", "result": 28, "unit": "%"}, {"measurement": "inhibition in vivo at 25 mg/kg/day", "setting": "[11]", "result": 35.8, "unit": "%"}, {"measurement": "inhibition in vivo at 50 mg/kg/day", "setting": "[12]", "result": 46.9, "unit": "%"}, {"measurement": "inhibition in vivo at 50 mg/kg/day", "setting": "[13]", "result": 62.6, "unit": "%"}, {"measurement": "inhibition in vivo at 50 mg/kg/day", "setting": "[14]", "result": 52.2, "unit": "%"}, {"measurement": "inhibition in vivo at 50 mg/kg/day", "setting": "[15]", "result": 38.3, "unit": "%"}, {"measurement": "inhibition in vivo at 50 mg/kg/day", "setting": "[16]", "result": 29.3, "unit": "%"}, {"measurement": "inhibition in vivo at 50 mg/kg/day", "setting": "[17]", "result": 42.9, "unit": "%"}, {"measurement": "Activity", "setting": "Mus musculus [18]", "result": "<= 15%"}, {"measurement": "Activity", "setting": "Mus musculus [19]", "result": "<= 15%"}, {"measurement": "Activity", "setting": "Mus musculus [20]", "result": "<= 15%"}, {"measurement": "pKa at 5 µM", "setting": "[21]", "result": 7.5}, {"measurement": "logP", "setting": "[22]", "result": -1.9}, {"measurement": "logD", "setting": "[23]", "result": -0.2}, {"measurement": "hemolysis at 0.5 h, 300 µM", "setting": "[24]", "result": 9.97, "unit": "%"}, {"measurement": "solubility", "setting": "[25]", "result": "soluble"}, {"measurement": "Activity", "setting": "Mus musculus [26]", "result": "Non-toxic"}]}
